Reference: article PMC11757046 (Journal of medicinal chemistry, 2025)

Key:
Format in all cases: cell-based, human
[1] = system: SH-SY5Y cells; test: Protection of MPP+-inhibited cells; settings: then 1 mM MPP+ 24 h, relative to MPP+ only
[2] = system: SH-SY5Y cells; test: Detoxification of external aldehyde Ia; settings: then 20 μM Ia 24 h, relative to Ia only; for fold increase in cell viability against Ia: 1 mM detox agent 3 h
In short: (§1)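 SH-SY5Y cells grown in DMEM/F12 with 10% FBS and seeded in 96-well plates for ~48 h at 37 °C, 5% CO2. They were pretreated with the test compound in fresh medium, washed twice, then exposed to the aldehyde in medium at 37 °C. Viability was read by SRB at 510 and 565 nm, background-subtracted. Fold change is % viable over aldehyde-only wells. Mean ± SD, n = 6, one-way ANOVA.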

[3] = system: SH-SY5Y cells; test: Detoxification of external aldehyde IIa; settings: IIa 150 μM; relative to IIa only
In short: as §1

[4] = system: SH-SY5Y cells; test: NAD+/NADH ratio assay; settings: MPP+-inhibited cells; negative control 68%
[5] = system: SH-SY5Y cells; test: Intracellular reactive oxygen species assay; settings: for intracellular ROS level relative to untreated control: MPP+-inhibited cells, DCFDA fluorometric assay
[6] = system: SH-SY5Y cells; test: JC-10 mitochondrial membrane potential assay; settings: MPP+-inhibited cells
[7] = Protection of MPP+-inhibited cells; settings: human
[8] = system: SH-SY5Y cells; test: Aldehyde quantification assay in MPP+-treated cells

Row | SMILES | fold increase in cell viability against MPP+ ([1]; 1 mM detox agent 3 h) | fold increase in cell viability against Ia [2] | fold improvement in cell viability against IIa [3] | intracellular NAD+ content (NAD+ %) [4] | intracellular ROS level relative to untreated control [5] | fold increase in cell viability against MPP+ ([1]; 50 μM detox agent 3 h) | MMP, red/green fluorescence ratio (JC-10) [6] | further results
1 | O=C1O[C@H]([C@@H](O)CO)C(O)=C1O [Asc, sodium ascorbate] | 1.1 fold | negligible change | none of the conventional detox agents |  |  |  |  | 
2 | NCCC(=O)N[C@@H](Cc1cnc[nH]1)C(=O)O [Car, carnosine] | 1.2 fold | 1.3 fold | none of the conventional detox agents | negligible effect | 7.5 × |  |  | 
3 | CCCCCC(O)C=CC=O (centres unmarked) [Ia, 4-hydroxynon-2-enal] |  |  |  |  |  |  |  | ROS levels after treatment with the aldehyde ([5]; SH-SY5Y cells treated with Ia): significantly increased ROS levels
4 | N[C@@H](Cc1ccc(O)c(O)c1)C(=O)O [L-Dopa, levodopa] |  |  | none of the conventional detox agents |  |  | 1.2 fold |  | 
5 | C[n+]1ccc(-c2ccccc2)cc1.[I-] [MPP^+, 1-methyl-4-phenylpyridinium iodide] |  |  |  | 27% | 9.1 × |  | 0.2 | viability at 24 h, 1 mM [7]: 54%; aldehyde concentration relative to untreated cells [8]: about 44 ×; aldehyde concentration in cells ([8]; Ir2mito used with HCOONa): 89 nmol/10^6 cells
6 | CC(C)(O)c1nc2ccc(Cl)cc2cc1N [Rep, reproxalap] |  |  | none of the conventional detox agents | 41% | 5.1 × | 1.3 fold | 0.4 | change in cell viability against Ia ([2]; 50 μM detox agent 3 h): negligible change
